# Data from ChEMBL document CHEMBL1123566, “Synthesis and cardiac electrophysiological activity of 2- and 3-[(substituted phenyl)alkyl]quinuclidines. Structure-activity relationships” (1987).
# “And” between values parts separate entries of the source, which are not always exact repeats. Identical values can stand only once.
# Key:
# Canis familiaris [1] = assay: Conduction time was determined by intraduodenal administration of two dosages of 10 mg/kg (low dose) of compound in anesthetized dogs. Value was reported for experiment 2; type: functional, Canis lupus familiaris
# How it was run: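 Anesthetized dogs; compound given intraduodenally, generally as two doses, the second a cumulative (high) dose. LV functional refractory period and conduction time measured 15, 30 and 45 min after dosing; heart rate and blood pressure measured during nonpacing intervals. Values are % change from control, given per individual animal. Active if FRP or CT prolonged by ≥12%.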
# Canis familiaris [2] = assay: Conduction time was determined by intraduodenal administration of two dosages of 30 mg/kg (high dose) of compound in anesthetized dogs. Value was reported for experiment 2; type: functional, Canis lupus familiaris
# How it was run: (§1)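 Anesthetized dogs given the compound intraduodenally, generally as two doses with the second a cumulative total (low/high). FRP and CT measured at 15, 30 and 45 min after dosing. HR and BP taken during nonpacing intervals. Values are percent change from control per animal. Activity criterion is FRP or CT prolonged ≥12%. Vehicle: 5% dextrose in water/tragacanth.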
# Canis familiaris [3] = assay: Heart rate was determined by intraduodenal administration of two dosages of 30 mg/kg (high dose) of compound in anesthetized dogs. Value was reported for experiment 2; type: functional, Canis lupus familiaris; how it was run: as §1
# Canis familiaris [4] = assay: Heart rate was determined by intraduodenal administration of two dosages of 30 mg/kg (high dose)of compound in anesthetized dogs. Value was reported for experiment 1; type: functional, Canis lupus familiaris; how it was run: as §1
# Canis familiaris [5] = assay: Conduction time was determined by intraduodenal administration of two dosages of 30 mg/kg (high dose)of compound in anesthetized dogs. Value was reported for experiment 1; type: functional, Canis lupus familiaris; how it was run: as §1
# Canis familiaris [6] = assay: Conduction time was determined by intraduodenal administration of two dosages of 10 mg/kg (low dose) of compound in anesthetized dogs. Value was reported for experiment 1; type: functional, Canis lupus familiaris; how it was run: as §1
# Canis familiaris [7] = assay: Heart rate was determined by intraduodenal administration of two dosages of 10 mg/kg (low dose) of compound in anesthetized dogs. Value was reported for experiment 1; type: functional, Canis lupus familiaris; how it was run: as §1
# Canis familiaris [8] = assay: Heart rate was determined by intraduodenal administration of two dosages of 10 mg/kg (low dose) of compound in anesthetized dogs. Value was reported for experiment 2; type: functional, Canis lupus familiaris; how it was run: as §1
# Canis familiaris [9] = assay: Left ventricular refractory period was determined by intraduodenal administration of two dosages of 10 mg/kg (low dose) of compound in anesthetized dogs. Value was reported for experiment 1; type: functional, Canis lupus familiaris, Cardiac ventricle
# How it was run: (§2)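 Anesthetized dogs, usually given two intraduodenal doses, with the second dose cumulative (low/high). Left ventricular FRP and CT were determined at 15, 30 and 45 min after dosing. HR and BP were measured during nonpacing intervals. Values are % change from control at low/high dose, for individual animals. The vehicle-stability set used 5% dextrose in water/tragacanth (n = 8).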
# Canis familiaris [10] = assay: Left ventricular refractory period was determined by intraduodenal administration of two dosages of 10 mg/kg (low dose) of compound in anesthetized dogs. Value was reported for experiment 2; type: functional, Canis lupus familiaris, Cardiac ventricle; how it was run: as §2
# Canis familiaris [11] = assay: Left ventricular refractory period was determined by intraduodenal administration of two dosages of 30 mg/kg (high dose)of compound in anesthetized dogs. Value was reported for experiment 2; type: functional, Canis lupus familiaris, Cardiac ventricle; how it was run: as §2
# Canis familiaris [12] = assay: Left ventricular refractory period was determined by intraduodenal administration of two dosages(high dose) of 30 mg/kg of compound in anesthetized dogs. Value was reported for experiment 1; type: functional, Canis lupus familiaris, Cardiac ventricle; how it was run: as §2
# Canis familiaris [13] = assay: Mean arterial blood pressure was determined by intraduodenal administration of two dosages of 10 mg/kg (low dose) of compound in anesthetized dogs. Value was reported for experiment 1; type: functional, Canis lupus familiaris; how it was run: as §2
# Canis familiaris [14] = assay: Mean arterial blood pressure was determined by intraduodenal administration of two dosages of 10 mg/kg (low dose) of compound in anesthetized dogs. Value was reported for experiment 2; type: functional, Canis lupus familiaris; how it was run: as §2
# Canis familiaris [15] = assay: Mean arterial blood pressure was determined by intraduodenal administration of two dosages of 30 mg/kg (high dose)of compound in anesthetized dogs. Value was reported for experiment 1; type: functional, Canis lupus familiaris; how it was run: as §2
# Canis familiaris [16] = assay: Mean arterial blood pressure was determined by intraduodenal administration of two dosages of 30 mg/kg(high dose) of compound in anesthetized dogs. Value was reported for experiment 2; type: functional, Canis lupus familiaris; how it was run: as §2
# Canis familiaris [17] = species on record: Canis familiaris; assay: In vitro electrophysiological evaluation in canine cardiac ventricular muscle reported as maximum % change for functional refractory period (FRP) at 0.1-100 uM concentration range; concentration at which it occurred is 100 uM.; parameters: species or system Canis lupus familiaris, Muscle tissue
# How it was run: (§3)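 Canine right ventricle and papillary muscle strips in oxygenated Tyrode's solution, fitted with stimulating and recording electrodes. The extra-stimulus conduction-interval method was adapted for in vitro use. FRP and CT were read from a conduction-interval curve before and after various compound concentrations, and expressed as percent change from control. Compounds were taken from 10 mM deionized-water stock into Tyrode's. Each strip was used once as its own control.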
# Canis familiaris [18] = species on record: Canis familiaris; assay: In vitro electrophysiological evaluation in canine cardiac ventricular muscle reported as maximum % change for functional refractory period (FRP) at 0.1-100 uM concentration range; concentration at which it occurred is 10 uM.; parameters: species or system Canis lupus familiaris, Muscle tissue; how it was run: as §3
# Canis familiaris [19] = species on record: Canis familiaris; assay: In vitro electrophysiological evaluation in canine cardiac ventricular muscle reported as % change for the functional refractory period (FRP) at 10 uM at concentration range of 0.1-100 uM; parameters: species or system Canis lupus familiaris, Muscle tissue; how it was run: as §3
# Canis familiaris [20] = species on record: Canis familiaris; assay: In vitro electrophysiological evaluation in canine cardiac ventricular muscle reported as % change for conduction time(CT) at 10 uM at 0.1-100 uM concentration range; type: functional, Canis lupus familiaris, Muscle tissue
# How it was run: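 Canine right ventricular/papillary muscle strips in oxygenated Tyrode's, extracellular extra-stimulus conduction-interval method. FRP and CT are read from conduction-interval curves before and during rising concentrations. Compound is a 10 mM aqueous stock diluted into Tyrode's. Each strip is used once as its own control. Readouts are percent change from control at 10 μM, plus the maximum change with its concentration.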
# Canis familiaris [21] = species on record: Canis familiaris; assay: In vitro electrophysiological evaluation in canine cardiac Purkinje fibres reported as percent change Vmax at 10 uM at concentration range of 0.1-30 uM; type: functional; settings: Canis lupus familiaris, Purkinje fiber
# How it was run: (§4)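 Canine cardiac Purkinje fibres, intracellular microelectrode recording, paced at a basic cycle length of 1 s. APD95 and Vmax read simultaneously. Compound: 10 mM stock in deionized water, diluted into Tyrode's solution, tested over the stated concentration range. Each fibre used once as its own control. Result is % change from control, given at 10 µM or as the maximum with its concentration. M = <10% decrease or an increase in Vmax.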
# Canis familiaris [22] = species on record: Canis familiaris; assay: In vitro electrophysiological evaluation in canine cardiac Purkinje fibres reported as percent change Vmax at 10 uM at concentration range of 0.1-100 uM; type: functional; settings: Canis lupus familiaris, Purkinje fiber
# How it was run: (§5)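 Canine cardiac Purkinje fibers, intracellular recording, paced at a basic cycle length of 1 s. APD95 and Vmax are recorded together across cumulative concentrations. Compound is a 10 mM aqueous stock diluted into Tyrode's solution. Each fiber is used once as its own control. Readouts are percent change from control at 10 μM, and the maximum change with the concentration where it occurred.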
# Canis familiaris [23] = species on record: Canis familiaris; assay: (§6) In vitro electrophysiological evaluation in canine cardiac occurred is 100 uM.; type: functional; settings: Canis lupus familiaris; Heart
# Canis familiaris [24] = species on record: Canis familiaris; assay: In vitro electrophysiological evaluation in canine cardiac Purkinje fibres reported as percent change Vmax at 10 uM at concentration range of 5-50 uM; type: functional; settings: Canis lupus familiaris, Purkinje fiber; how it was run: as §5
# Canis familiaris [25] = species on record: Canis familiaris; assay: as §6; type: functional, organism-based; settings: Canis lupus familiaris; Heart
# Canis familiaris [26] = species on record: Canis familiaris; assay: In vitro electrophysiological evaluation in canine cardiac occurred is 30 uM.; type: functional; settings: Canis lupus familiaris; Heart
# Canis familiaris [27] = species on record: Canis familiaris; assay: In vitro electrophysiological evaluation in canine cardiac Purkinje fibres reported as % change for action potential duration at 10 uM at 0.1-30 uM concentration range; type: functional, Canis lupus familiaris, Purkinje fiber; how it was run: as §4
# Canis familiaris [28] = species on record: Canis familiaris; assay: In vitro electrophysiological evaluation in canine cardiac Purkinje fibres reported as % change for action potential duration at 10 uM at 5-50 uM concentration range; type: functional, Canis lupus familiaris, Purkinje fiber; how it was run: as §5
# Canis familiaris [29] = species on record: Canis familiaris; assay: In vitro electrophysiological evaluation in canine cardiac Purkinje fibres reported as % change for action potential duration at a concentration of 10 uM; type: functional, Canis lupus familiaris, Purkinje fiber; how it was run: as §4
# Canis familiaris [30] = species on record: Canis familiaris; assay: In vitro electrophysiological activity in canine cardiac occurred is 30 uM.; type: functional, Canis lupus familiaris, Heart
# Canis familiaris [31] = species on record: Canis familiaris; assay: In vitro electrophysiological activity in canine cardiac occurred is 100 uM.; type: functional, Canis lupus familiaris, Heart
# Canis familiaris [32] = species on record: Canis familiaris; assay: In vitro electrophysiological activity in canine cardiac occurred is 50 uM.; type: functional, Canis lupus familiaris, Heart
# Canis familiaris [33] = species on record: Canis familiaris; assay: In vitro electrophysiological evaluation in canine cardiac ventricular muscle reported as maximum % change for conduction time(CT); Minimal (<10% decrease or increase in […]).; type: functional, Canis lupus familiaris, Muscle tissue; how it was run: as §3
# Canis familiaris [34] = species on record: Canis familiaris; assay: In vitro electrophysiological evaluation in canine cardiac ventricular muscle reported as % change for the functional refractory period (FRP) at 10 uM; parameters: species or system Canis lupus familiaris, Muscle tissue; how it was run: as §3
# Canis familiaris [35] = species on record: Canis familiaris; assay: In vitro electrophysiological evaluation in canine cardiac ventricular muscle reported as % change for conduction time(CT) at 10 uM; Minimal (<10% decrease or increase in Vmax).; type: functional, Canis lupus familiaris, Muscle tissue; how it was run: as §3
# Canis familiaris [36] = species on record: Canis familiaris; assay: In vitro electrophysiological evaluation in canine cardiac Purkinje fibres reported as percent change Vmax at 10 uM at concentration range of 0.1-100 uM; Minimal (<10% decrease or increase in Vmax).; type: functional, organism-based; settings: Canis lupus familiaris, Purkinje fiber; how it was run: as §4
# Canis familiaris [37] = species on record: Canis familiaris; assay: In vitro electrophysiological evaluation in canine cardiac ventricular muscle reported as maximum % change for functional refractory period (FRP); concentration at which it occurred is 10 uM.; parameters: species or system Canis lupus familiaris, Muscle tissue; how it was run: as §3
# Canis familiaris [38] = species on record: Canis familiaris; assay: In vitro electrophysiological evaluation in canine cardiac Purkinje fibres reported as maximum percent change Vmax concentration range of 0.1-100 uM; Minimal (<10% decrease or increase in Vmax).; type: functional; settings: Canis lupus familiaris; Purkinje fiber; how it was run: as §4
# Canis familiaris [39] = species on record: Canis familiaris; assay: In vitro electrophysiological evaluation in canine cardiac Purkinje fibres reported as % change for action potential duration at 10 uM at 0.1-100 uM concentration range; type: functional, Canis lupus familiaris, Purkinje fiber; how it was run: as §4
compound,measurement,setting,value
C=C[C@H]1CN2CC[C@H]1C[C@@H]2[C@@H](O)c1ccnc2ccc(OC)cc12 [QUINIDINE],CT,Canis familiaris [1],10%
same,CT,Canis familiaris [2],38%
same,HR,Canis familiaris [3],-39%
same,HR,Canis familiaris [4],-42%
same,CT,Canis familiaris [5],51%
same,CT,Canis familiaris [6],7%
same,HR,Canis familiaris [7],-22%
same,HR,Canis familiaris [8],-18%
same,LV FRP,Canis familiaris [9],13%
same,LV FRP,Canis familiaris [10],16%
same,LV FRP,Canis familiaris [11],28%
same,LV FRP,Canis familiaris [12],20%
same,Mean blood pressure,Canis familiaris [13],2%
same,Mean blood pressure,Canis familiaris [14],-7%
same,Mean blood pressure,Canis familiaris [15],-4%
same,Mean blood pressure,Canis familiaris [16],15%
same,FRP,Canis familiaris [17],27% and 24% and 46%
same,FRP,Canis familiaris [18],22%
same,FRP,Canis familiaris [19],21% [middle of 4 runs]
same,CT,Canis familiaris [20],17% and 11% and <10%
same,Vmax,Canis familiaris [21],< 10%
same,Vmax,Canis familiaris [22],-10%
same,Vmax,Canis familiaris [23],-40%
same,Vmax,Canis familiaris [24],-11%
same,Vmax,Canis familiaris [25],-53%
same,Vmax,Canis familiaris [26],-19%
same,APD95,Canis familiaris [27],-21%
same,APD95,Canis familiaris [28],-9%
same,APD95,Canis familiaris [29],-9%
same,APD95,Canis familiaris [30],-39%
same,APD95,Canis familiaris [31],-24%
same,APD95,Canis familiaris [32],-19%
Cl.O=C1C2CCN(CC2)C1CCCc1ccccc1 (stereo unspecified),CT,Canis familiaris [33],<10%
same,FRP,Canis familiaris [34],5%
same,CT,Canis familiaris [35],<10%
same,Vmax,Canis familiaris [36],< 10%
same,FRP,Canis familiaris [37],5%
same,Vmax,Canis familiaris [38],< 10%
same,APD95,Canis familiaris [39],1%
same,APD95,Canis familiaris [29],-6%
same,APD95,Canis familiaris [31],-38% and -35%
